Source: ChEMBL document CHEMBL1135402, “New serotonin 5-HT(2A), 5-HT(2B), and 5-HT(2C) receptor antagonists: synthesis, pharmacology, 3D-QSAR, and molecular modeling of (aminoalkyl)benzo and heterocycloalkanones” (J Med Chem, 2002)

Tests used:
[1] = target: T1, 5-hydroxytryptamine receptor 2A (Rattus norvegicus, UniProt P14842); test: Negative log concentration of antagonist on 5-hydroxytryptamine 2A receptor in rat thoracic aorta; format: functional, tissue-based; conditions: read-out: pA2 (converted)
[2] = target: Serotonin receptor 2a and 2c (5HT2A and 5HT2C) (Rattus norvegicus) (UniProt P08909+P14842); test: Selectivity ratio towards Ki of 5-hydroxytryptamine 2A receptor to 5-hydroxytryptamine 2C receptor; format: protein assay
[3] = target: T2, 5-hydroxytryptamine receptor 2B (Rattus norvegicus, UniProt P30994); test: Negative log concentration of antagonistic compound was determined on 5-hydroxytryptamine 2B receptor of Rat stomach fundus; format: functional, tissue-based; conditions: read-out: pA2 (converted)
How it was run: (§1)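 Rat stomach fundus strips equilibrated 1 h under 1 g load; isometric contractions to cumulative 5-HT (0.01 nM–10 μM) in organ bath. Control curves, then antagonist preincubated before test curve; pA2 from EC50 shift at one antagonist concentration, […].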

[4] = target: T1, 5-hydroxytryptamine receptor 2A; test: Inhibitory constant on 5-hydroxytryptamine 2A receptor of Rat frontal cortex; format: tissue-based
[5] = target: T3, 5-hydroxytryptamine receptor 2C (Homo sapiens, UniProt P28335); test: Inhibitory constant on human 5-hydroxytryptamine 2C receptor transfected in to HeLa cells; format: cell-based
T3 sequence (P28335 whole entry): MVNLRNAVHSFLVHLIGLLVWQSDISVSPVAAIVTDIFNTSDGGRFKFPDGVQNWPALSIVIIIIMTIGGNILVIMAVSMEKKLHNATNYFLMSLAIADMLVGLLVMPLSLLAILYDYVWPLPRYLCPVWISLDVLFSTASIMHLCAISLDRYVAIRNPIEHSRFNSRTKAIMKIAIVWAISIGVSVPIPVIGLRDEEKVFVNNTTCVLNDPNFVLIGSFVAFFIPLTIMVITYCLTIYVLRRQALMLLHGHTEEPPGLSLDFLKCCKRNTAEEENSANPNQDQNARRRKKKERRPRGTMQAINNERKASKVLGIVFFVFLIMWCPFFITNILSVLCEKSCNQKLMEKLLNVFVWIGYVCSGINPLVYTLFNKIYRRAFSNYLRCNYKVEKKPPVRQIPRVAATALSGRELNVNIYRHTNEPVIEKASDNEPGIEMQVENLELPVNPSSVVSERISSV
How it was run: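 HeLa cells stably expressing cloned human 5-HT2C, grown 24 h in dialyzed FCS; membranes as for human 5-HT2A. [3H]mesulergine (2 nM final) competition, nonspecific with 1 μM mianserine, 1 h at room temperature; GF/B filtration, scintillation counting. Ki via Cheng–Prusoff.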

[6] = target: 5-hydroxytryptamine receptor 2A (Homo sapiens, UniProt P28223); test: Inhibitory constant for human 5-hydroxytryptamine 2A receptor transfected in to CHO cells; format: cell-based
How it was run: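 CHO cells stably expressing cloned human 5-HT2A, grown 24 h in dialyzed FCS before harvest; membranes in 50 mM Tris-HCl pH 7.5. […] Ki from IC50 by Cheng–Prusoff.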

[7] = target: T1, 5-hydroxytryptamine receptor 2A; test: Negative log concentration of antagonistic compound was determined on 5-hydroxytryptamine 2A receptor of Rat thoracic aorta; format: functional, tissue-based; conditions: read-out: pA2 (converted)
How it was run: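 Denuded thoracic aorta rings (4 mm) from male Sprague–Dawley rats (250–350 g), 2 g tension in Krebs organ bath; isometric contraction. Sensitized with 10 μM 5-HT, then cumulative 5-HT curves (30 nM–100 μM) alternating with 60 min equilibration; two matching control runs, then antagonist added 20 min before end of equilibration. Single-concentration method: […].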

[8] = target: 5-hydroxytryptamine receptor 2C (Bos taurus); test: Inhibitory constant was determined on 5-hydroxytryptamine 2C receptor of Bovine choroid plexus
[9] = target: T2, 5-hydroxytryptamine receptor 2B; test: Antagonistic activity on 5-hydroxytryptamine 2B receptor of Rat stomach fundus;ND is not determined; format: functional, tissue-based; conditions: read-out: pA2 (converted); how it was run: as §1

5-hydroxytryptamine receptor 2A (Homo sapiens, UniProt P28223), sequence (P28223 whole entry): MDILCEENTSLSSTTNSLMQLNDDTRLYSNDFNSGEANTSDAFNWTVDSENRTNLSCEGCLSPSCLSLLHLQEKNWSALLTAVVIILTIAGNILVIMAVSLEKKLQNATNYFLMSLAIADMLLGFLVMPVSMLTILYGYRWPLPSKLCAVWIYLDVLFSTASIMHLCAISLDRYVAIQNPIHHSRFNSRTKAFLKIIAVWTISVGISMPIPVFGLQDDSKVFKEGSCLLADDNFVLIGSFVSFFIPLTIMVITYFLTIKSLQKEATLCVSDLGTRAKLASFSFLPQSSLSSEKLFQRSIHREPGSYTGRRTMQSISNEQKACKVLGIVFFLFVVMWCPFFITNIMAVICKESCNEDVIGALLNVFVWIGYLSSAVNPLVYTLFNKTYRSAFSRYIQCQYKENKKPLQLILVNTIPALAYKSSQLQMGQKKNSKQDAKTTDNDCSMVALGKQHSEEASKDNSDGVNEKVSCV
T1 sequence (P14842 whole entry): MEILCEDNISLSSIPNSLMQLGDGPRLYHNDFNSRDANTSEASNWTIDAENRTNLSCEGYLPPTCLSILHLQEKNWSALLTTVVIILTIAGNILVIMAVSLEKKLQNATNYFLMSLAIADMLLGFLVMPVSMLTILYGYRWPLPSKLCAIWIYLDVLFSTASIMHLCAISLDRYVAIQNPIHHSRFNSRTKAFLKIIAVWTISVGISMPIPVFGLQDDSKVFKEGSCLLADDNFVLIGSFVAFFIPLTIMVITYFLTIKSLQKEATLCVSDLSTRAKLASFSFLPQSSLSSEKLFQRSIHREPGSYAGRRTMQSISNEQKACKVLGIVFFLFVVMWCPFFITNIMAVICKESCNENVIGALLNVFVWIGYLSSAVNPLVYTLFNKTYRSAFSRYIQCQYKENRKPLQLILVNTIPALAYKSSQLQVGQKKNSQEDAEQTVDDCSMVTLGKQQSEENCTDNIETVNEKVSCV
Serotonin receptor 2a and 2c (5HT2A and 5HT2C) (Rattus norvegicus), sequence (P08909 whole entry, looked up): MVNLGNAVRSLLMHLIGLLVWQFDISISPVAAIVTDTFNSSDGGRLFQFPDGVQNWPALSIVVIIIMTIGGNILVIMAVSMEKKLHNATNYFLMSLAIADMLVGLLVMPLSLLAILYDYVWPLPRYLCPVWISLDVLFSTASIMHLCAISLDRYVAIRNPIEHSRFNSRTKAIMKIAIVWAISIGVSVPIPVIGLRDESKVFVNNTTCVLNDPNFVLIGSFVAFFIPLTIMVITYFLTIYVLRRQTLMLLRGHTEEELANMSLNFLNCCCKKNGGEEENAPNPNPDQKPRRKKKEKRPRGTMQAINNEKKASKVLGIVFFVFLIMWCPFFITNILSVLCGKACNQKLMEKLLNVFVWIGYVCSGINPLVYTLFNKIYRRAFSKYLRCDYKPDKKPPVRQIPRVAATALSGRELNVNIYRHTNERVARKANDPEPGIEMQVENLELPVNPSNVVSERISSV
Serotonin receptor 2a and 2c (5HT2A and 5HT2C) (Rattus norvegicus), sequence (P14842 whole entry, looked up): as the sequence (P14842 whole entry) above
T2 sequence (P30994 whole entry): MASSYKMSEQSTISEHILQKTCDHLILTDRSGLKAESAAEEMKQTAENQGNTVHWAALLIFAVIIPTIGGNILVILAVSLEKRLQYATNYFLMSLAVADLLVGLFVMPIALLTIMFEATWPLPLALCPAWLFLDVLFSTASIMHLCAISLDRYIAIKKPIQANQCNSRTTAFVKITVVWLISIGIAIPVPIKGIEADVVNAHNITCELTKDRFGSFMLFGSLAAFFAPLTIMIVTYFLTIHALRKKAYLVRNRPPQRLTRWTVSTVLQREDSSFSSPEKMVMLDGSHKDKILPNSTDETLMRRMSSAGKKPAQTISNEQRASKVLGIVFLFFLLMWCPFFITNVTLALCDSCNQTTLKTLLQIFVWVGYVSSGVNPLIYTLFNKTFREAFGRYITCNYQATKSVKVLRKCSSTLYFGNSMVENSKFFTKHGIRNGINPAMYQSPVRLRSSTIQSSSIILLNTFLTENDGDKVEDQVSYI

| SMILES | Kb [1] | Ratio [2] | Ki [4] | further results |
| --- | --- | --- | --- | --- |
| O=C1CC(CN2CCN(c3ncccn3)CC2)Cc2occc21 (configuration not stated) |  | 1 | > 10000 nM | Kb [3]: 977 nM |
| O=C1CC(CN2CCC(c3noc4cc(F)ccc34)CC2)Cc2sccc21 (racemic) [listing 1 of 2 here] |  | 44 |  |  |
| O=C(CCCN1CCN(CC2CC(=O)c3ccoc3C2)CC1)c1ccc(F)cc1 (configuration not stated) |  | 33 |  |  |
| O=C1c2ccoc2CCC1CCN1CCC(c2noc3cc(F)ccc23)CC1 (configuration not stated) | 0.562 nM | 65 | 1.07 nM | Ki [5]: 34.7 nM; Ki [6]: 0.724 nM |
| CCc1c(C)[nH]c2c1C(=O)CC(CN1CCC(C(=O)c3ccc(F)cc3)CC1)C2 (configuration not stated) |  | 4.1 | 8.71 nM |  |
| O=C1CC(CN2CCC(c3noc4cc(F)ccc34)CC2)Cc2sccc21 (racemic) [listing 2 of 2 here] | 0.741 nM |  |  | Log Ki [8]: -6.69 |
| O=C1CC(CN2CCC(c3noc4cc(F)ccc34)CC2)Cc2[nH]c3ccccc3c21 (configuration not stated) |  | 36 |  | Ki [5]: 27.5 nM; Ki [6]: 1.17 nM |
| O=C1CC(CN2CCC(C(=O)c3ccc(F)cc3)CC2)Cc2ccccc21 (configuration not stated) | 13.8 nM |  |  |  |
| CCc1c(C)[nH]c2c1C(=O)CC(CN1CCN(CCCC(=O)c3ccc(F)cc3)CC1)C2 (configuration not stated) |  | 0.26 | 912 nM |  |
| O=C1CC(CN2CCC(C(=O)c3ccc(F)cc3)CC2)Cc2occc21 (configuration not stated) | 52.5 nM | 616 |  |  |
| O=C(CCCCN1CCN(CC2CC(=O)c3ccoc3C2)CC1)c1ccc(F)cc1 (configuration not stated) |  | 25 |  |  |
| O=C1CC(CN2CCC(C(=O)c3ccc(F)cc3)CC2)Cc2sccc21 (configuration not stated) | 15.1 nM |  |  |  |
| O=C(c1ccc(F)cc1)C1CCN(CCC2Cc3cc(F)ccc3C2=O)CC1 (configuration not stated) | 7.59 nM | 219 |  |  |
| O=C1CC(CN2CCC(c3noc4cc(F)ccc34)CC2)Cc2sccc21 (stereo in doubt; (-)18h) |  |  | 11.7 nM |  |
| O=C1CC(CN2CCC(c3noc4cc(F)ccc34)CC2)Cc2ccccc21 (configuration not stated) |  |  | 2.69 nM |  |
| O=C1CC(CN2CCC(C(=O)c3ccc(F)cc3)CC2)Cc2[nH]c3ccccc3c21 (configuration not stated) |  | 65 |  |  |
| O=C1CC(CN2CCC(c3noc4cc(F)ccc34)CC2)Cc2sccc21 (single isomer, unassigned; (+)) |  |  | 11.5 nM |  |
| O=C1CC(CN2CCC(C(=O)c3ccc(F)cc3)CC2)c2ccccc21 (configuration not stated) | 7.41 nM |  |  |  |
| O=C(CCCN1CCN(CC2CC(=O)c3ccccc3C2)CC1)c1ccc(F)cc1 (configuration not stated) | 53.7 nM | 1780 |  | Ki [6]: 115 nM |
| O=C1CC(CN2CCC(c3noc4cc(F)ccc34)CC2)Cc2occc21 (configuration not stated) | 11.2 nM | 2950 |  | Ki [5]: 3980 nM |
| CCc1c(C)[nH]c2c1C(=O)CC(CN1CCC(c3noc4cc(F)ccc34)CC1)C2 (configuration not stated) |  | 89 | 4.27 nM |  |
| O=C1CC(CN2CCN(c3ccccn3)CC2)c2ccccc21 (configuration not stated) |  | 0.027 | > 10000 nM |  |

More lines, main results first:

| Kb [1] | Ratio [2] | Ki [4] | SMILES | further results |
| --- | --- | --- | --- | --- |
| 44.7 nM | 46 |  | O=C(CCCN1CCN(CCC2CCc3ccccc3C2=O)CC1)c1ccc(F)cc1 (configuration not stated) |  |
|  | 1 | > 10000 nM | COc1ccccc1N1CCN(CC2CC(=O)c3ccoc3C2)CC1 (configuration not stated) |  |
| 63.1 nM |  |  | O=C(CCCN1CCN(CC2CC(=O)c3ccccc32)CC1)c1ccc(F)cc1 (configuration not stated) |  |
| 16.2 nM |  |  | O=C(CCCN1CCN(CC2CC(=O)c3ccsc3C2)CC1)c1ccc(F)cc1 (configuration not stated) |  |
| 0.135 nM |  |  | O=C1c2ccsc2CCC1CCN1CCC(c2noc3cc(F)ccc23)CC1 (configuration not stated) |  |
| 331 nM | 5.5 |  | COc1ccccc1N1CCN(CC2CC(=O)c3ccccc3C2)CC1 (configuration not stated) |  |
|  | 2.5 |  | CCc1c(C)[nH]c2c1C(=O)C(CCN1CCN(c3ccccc3OC)CC1)CC2 (configuration not stated) | Kb [7]: 31.6 nM |
| 33.9 nM | 29 |  | O=C(c1ccc(F)cc1)C1CCN(CCC2CCc3ccccc3C2=O)CC1 (configuration not stated) |  |
|  | 10 |  | O=C1c2sccc2CCC1CCN1CCC(c2noc3cc(F)ccc23)CC1 (configuration not stated) |  |
|  | 31 |  | O=C(c1ccc(F)cc1)C1CCN(CCC2CCc3ccsc3C2=O)CC1 (configuration not stated) | Kb [9]: 331 nM |
| 148 nM |  |  | O=C(CCCN1CCN(CCC2CCc3sccc3C2=O)CC1)c1ccc(F)cc1 (configuration not stated) |  |
| 112 nM |  |  | COc1ccccc1N1CCN(CCC2CCc3sccc3C2=O)CC1 (configuration not stated) |  |
|  | 1440 |  | O=C1CC(CN2CCN(c3ccccc3)CC2)Cc2occc21 (configuration not stated) |  |
|  | 36 | 53.7 nM | O=C(CCCN1CCN(CCC2Cc3cc(F)ccc3C2=O)CC1)c1ccc(F)cc1 (configuration not stated) |  |
|  | 13 |  | CCc1c(C)[nH]c2c1C(=O)CC(CN1CCN(c3ccccc3OC)CC1)C2 (configuration not stated) |  |
|  | 1.9 |  | COc1ccccc1N1CCN(CC2CC(=O)c3c([nH]c4ccccc34)C2)CC1 (configuration not stated) |  |
| 501 nM | 3 | 191 nM | COc1ccccc1N1CCN(CCC2CCc3occc3C2=O)CC1 (configuration not stated) |  |
| 1260 nM |  |  | COc1ccccc1N1CCN(CC2CC(=O)c3ccsc3C2)CC1 (configuration not stated) |  |
| 178 nM |  |  | O=C(c1ccc(F)cc1)C1CCN(CCC2CCCc3ccccc3C2=O)CC1 (configuration not stated) |  |
| 617 nM |  |  | COc1ccccc1N1CCN(CC2CC(=O)c3ccccc32)CC1 (configuration not stated) |  |
| 158 nM | 1.5 | 195 nM | COc1ccccc1N1CCN(CCC2Cc3ccccc3C2=O)CC1 (configuration not stated) |  |
| 676 nM | 89 | 355 nM | O=C1c2ccoc2CCC1CCN1CCN(c2ccccn2)CC1 (configuration not stated) |  |
| 191 nM | 5.8 |  | COc1ccccc1N1CCN(CCC2CCc3ccccc3C2=O)CC1 (configuration not stated) |  |
| 0.955 nM |  |  | O=C(c1ccc(F)cc1)C1CCN(CCC2CCc3sccc3C2=O)CC1 (configuration not stated) |  |
| 23.4 nM |  |  | O=C(CCCN1CCN(CCC2Cc3sccc3C2=O)CC1)c1ccc(F)cc1 (configuration not stated) |  |
| 490 nM | 9.8 | 174 nM | O=C1c2ccsc2CCC1CCN1CCN(c2ccccn2)CC1 (configuration not stated) |  |
| 50.1 nM | 50 |  | O=C(CCCN1CCN(CCC2Cc3ccccc3C2=O)CC1)c1ccc(F)cc1 (configuration not stated) | Ki [5]: > 10000 nM; Ki [6]: 67.6 nM |
| 7.59 nM |  |  | O=C(c1ccc(F)cc1)C1CCN(CCC2Cc3ccccc3C2=O)CC1 (configuration not stated) |  |
| 1.2 nM |  |  | O=C(c1ccc(F)cc1)C1CCN(CCC2Cc3sccc3C2=O)CC1 (configuration not stated) |  |
| 26.3 nM | 18 | 19.5 nM | O=C(c1ccc(F)cc1)C1CCN(CCC2CCc3occc3C2=O)CC1 (configuration not stated) |  |
